Calls of active or inactive are those of the source. No cut-off for these calls is given here.
Experiments:
Format in all cases: functional
Rattus norvegicus [1] = species on record: Rattus norvegicus; assay: Ability of compound at 1 uM to potentiate GABA-mediated currents in cultured postnatal rat hippocampal neurons using whole-cell patch clamp method
Procedure, shortened: (§1)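 Cultured postnatal rat hippocampal neurons (pups 1-2 days old, 3-10 days in vitro) were whole-cell voltage-clamped at -60 mV and room temperature (~22 °C), with a CsCl/HEPES/EGTA pipette solution at pH 7.3. Compound plus 1 μM GABA was pressure-ejected for 200 ms, with DMSO <0.2% final. Peak current was normalized to 1 μM GABA alone on the same cell (100% = no change). N = cells.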

Rattus norvegicus [2] = species on record: Rattus norvegicus; assay: Ability of compound at 10 uM for current activation in the absence of GABA in cultured postnatal rat hippocampal neurons using whole-cell patch clamp method; NR=No response
Procedure, shortened: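 Whole-cell voltage clamp at -60 mV and ~22 °C in rat hippocampal cultures (postnatal pups, 3-10 days in vitro), with a CsCl-based pipette solution at pH 7.3. Compound alone, without GABA, was pressure-ejected for 200 ms (DMSO <0.2% final). The peak directly gated current was compared with the same cell's response to 1 μM GABA alone. N = cells.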

Rattus norvegicus [3] = species on record: Rattus norvegicus; assay: Ability of compound at 1 uM to potentiate GABA-mediated currents in cultured postnatal rat hippocampal neurons using whole-cell patch clamp method; NR=No response; procedure, shortened: as §1
Rattus norvegicus [4] = species on record: Rattus norvegicus; assay: Ability of compound at 10 uM for current activation in the absence of GABA in cultured postnatal rat hippocampal neurons using whole-cell patch clamp method
Procedure, shortened: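 Whole-cell voltage clamp at -60 mV, room temperature (~22 °C), on hippocampal neurons cultured 3-10 days from 1-2 day old albino rat pups. Pipette solution is CsCl-based, pH 7.3. Compound is applied at 10 µM in the absence of GABA (DMSO stock, final DMSO <0.2%) by 200 ms pressure ejection. Peak gated current is compared with the same cell's 1 µM GABA response. N = cells.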

Rattus norvegicus [5] = species on record: Rattus norvegicus; assay: Ability of compound at 1 uM for current activation in the absence of GABA in cultured postnatal rat hippocampal neurons using whole-cell patch clamp method
Rattus norvegicus [6] = species on record: Rattus norvegicus; assay: Ability of compound at 1 uM for current activation in the absence of GABA in cultured postnatal rat hippocampal neurons using whole-cell patch clamp method; NR=No response
Rattus norvegicus [7] = species on record: Rattus norvegicus; assay: Ability of compound at 10 uM to potentiate GABA-mediated currents in cultured postnatal rat hippocampal neurons using whole-cell patch clamp method; procedure, shortened: as §1
Rattus norvegicus [8] = species on record: Rattus norvegicus; assay: Effective concentration against current mediated by 1 uM GABA in cultured rat hippocampal neurons

Row | Structure (SMILES) | Response (Rattus norvegicus [1]) [%] | Gated current (Rattus norvegicus [2]) | Response (Rattus norvegicus [3]) | also measured
1 | C[C@]12CCC3C[C@H](CCO)CCC3C1CC[C@@H]2C#N (some centres not stated) | 255 | inactive |  | 
2 | C[C@]12CCC3C[C@H](CCO)CCC3C1CC[C@H]2C#N (some centres not stated) |  | inactive | inactive | 
3 | C[C@]12CC[C@H]3[C@@H](CC[C@H]4C[C@H](O)CC[C@@H]43)[C@@H]1CC[C@@H]2C#N | 372 |  |  | Gated current (Rattus norvegicus [4]): 38%; Gated current (Rattus norvegicus [5]): 15%
4 | C[C@]12CC[C@H]3[C@@H](CC[C@H]4C[C@H](O)CC[C@@H]43)[C@@H]1CC[C@H]2C#N |  | inactive | inactive | 
5 | C[C@@H]1C2CC[C@@]3(C)C(CC[C@H]3C#N)C2CC[C@H]1CCO (some centres not stated) |  | inactive | inactive | 
6 | CC1(C)C2CC[C@@]3(C)C(CC[C@@H]3C#N)C2CC[C@H]1CCO (some centres not stated) | 220 | inactive |  | 
7 | C[C@]12CC[C@@H](O)C[C@@H]1CC[C@@H]1[C@@H]2CC[C@]2(C)[C@@H](C#N)CC[C@@H]12 | 443 |  |  | Gated current (Rattus norvegicus [4]): 49%; Gated current (Rattus norvegicus [5]): 22%
8 | C[C@]12CC[C@@H](O)C[C@@H]1CC[C@@H]1[C@@H]2CC[C@]2(C)[C@H](C#N)CC[C@@H]12 |  | inactive | inactive | 
9 | C[C@H]1C2CC[C@@]3(C)C(CC[C@@H]3C#N)C2CC[C@H]1CCO (some centres not stated) | 382 |  |  | Gated current (Rattus norvegicus [4]): 26%; Gated current (Rattus norvegicus [6]): inactive
10 | C[C@@H]1C2CC[C@@]3(C)C(CC[C@@H]3C#N)C2CC[C@H]1CCO (some centres not stated) |  | inactive | inactive | Response (Rattus norvegicus [7]): 244%
11 | CC(=O)[C@H]1CCC2C3CC[C@@H](CCO)CC3CC[C@@]21C (some centres not stated) |  |  |  | EC50 (Rattus norvegicus [8]): 200 nM
12 | CC1(C)C2CC[C@@]3(C)C(CC[C@H]3C#N)C2CC[C@H]1CCO (some centres not stated) |  | inactive | inactive | 

Reference: ChEMBL document CHEMBL1127035, “Neurosteroid analogues: structure-activity studies of benz[e]indene modulators of GABAA receptor function. 1. The effect of 6-methyl substitution on the electrophysiological activity of 7-substituted benz[e]indene-3-carbonitriles” (J Med Chem, 1993)
